EP2 antag = blocks the human prostaglandin E2 receptor EP2; P43116; C6 glioma cells expressing human EP2, cAMP TR-FRET; cells stimulated with saturating PGE2; inhibition, % at 25 µM; 260,000 compounds, 0.52% hits;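 active = percent inhibition above 40 after rounding to a whole number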;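 also: rat C6 glioma host cells with rolipram phosphodiesterase inhibitor present; the protocol text gives 20 µM as final concentration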
Target sequence (P43116 whole entry, looked up): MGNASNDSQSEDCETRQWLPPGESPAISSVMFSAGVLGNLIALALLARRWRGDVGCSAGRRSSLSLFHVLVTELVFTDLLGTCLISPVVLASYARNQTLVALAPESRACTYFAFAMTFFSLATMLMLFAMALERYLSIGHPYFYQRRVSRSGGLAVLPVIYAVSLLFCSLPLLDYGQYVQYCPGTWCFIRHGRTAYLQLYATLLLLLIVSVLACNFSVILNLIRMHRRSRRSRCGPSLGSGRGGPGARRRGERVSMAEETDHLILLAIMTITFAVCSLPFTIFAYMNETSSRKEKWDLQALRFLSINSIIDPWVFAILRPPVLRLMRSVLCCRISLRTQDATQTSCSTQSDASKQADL
PHOSPHO1 inh = PHOSPHO1 (human) inhibition; Q8TCT1; recombinant PHOSPHO1, absorbance phosphatase assay; inhibition, % at 13.3 µM; 290,000 compounds, 1.1% hits; in the data active = inhibition above about 60%
Target sequence (Q8TCT1 whole entry, looked up): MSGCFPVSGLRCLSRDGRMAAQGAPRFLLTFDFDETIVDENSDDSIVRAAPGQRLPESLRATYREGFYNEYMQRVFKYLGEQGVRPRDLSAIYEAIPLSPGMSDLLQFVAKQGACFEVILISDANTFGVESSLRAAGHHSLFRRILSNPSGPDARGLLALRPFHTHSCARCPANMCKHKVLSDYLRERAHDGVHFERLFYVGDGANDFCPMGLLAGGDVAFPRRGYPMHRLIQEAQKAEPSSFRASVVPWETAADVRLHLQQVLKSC
HKDC1 inh = inhibitors of human hexokinase HKDC1 | Q2TB90 | recombinant HKDC1, G6PDH/diaphorase resazurin coupled fluorescence | inhibition, % at 20 µM | 340,000 compounds, 0.16% hits | AID 493160;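 active = inhibition above about 35% when tested at 20 µM, limit read from the data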;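 also: plate controls were DMSO wells with enzyme for no effect and DMSO wells lacking enzyme for full effect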
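Assay system: in-house recombinant HK5 (HKDC1) enzyme. Input: HKDC1 at 5 µg/mL. Medium: Tris pH 8.0 buffer with MgCl2, Tween-20, BSA, BME. Dosing: single 20 µM dose. Schedule: 90 min reaction incubation at room temperature, dark. Signal: resazurin-to-resorufin fluorescence via G6PDH and diaphorase coupling, 525/613 nm. Controls: DMSO-enzyme wells negative, buffer-substituted wells positive.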
PfG6PD inh = PfG6PD (Plasmodium falciparum) enzyme inhibition; PfGluPho enzyme, NADPH resazurin-diaphorase fluorescence; inhibition, % at 20 µM; 350,000 compounds, 0.78% hits; AID 504690;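 active = inhibition reaching at least a set limit at 20 µM in the primary screen, cut at about 59% in these data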;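 also: 0% = DMSO wells with substrate and 100% = DMSO wells lacking glucose-6-phosphate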
EP2 mod = EP2 receptor (human) modulation. P43116. AID 940. induction, % at 25 µM. EP2-expressing cells, cAMP HTRF FRET, PGE2 co-stimulation. 260,000 compounds, 0.83% hits;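 active = compounds whose cAMP rise, as percent of the full-agonist control response, exceeds 60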;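 also: rat C6 glioma line stably carrying human EP2 under a CMV promoter; the protocol text gives 20 µM as final concentration; 100% = response of wells given 1 µM PGE2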
TbHK1 inh = blocks Trypanosoma brucei hexokinase 1 activity | recombinant TbHK1, G6PDH-coupled NADH A340 | inhibition, % at 10 µM | 220,000 compounds, 0.11% hits;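 active = inhibition of 50% or more in the single-dose primary screen; inactive = inhibition below 50%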
* = called active by the depositor. Only some compounds are listed: those with a hit (about 2.5% of all), similar ones and a draw of the others.

`COc1cccc(C2(NC(=O)c3cnc(SC)nc3)CCCC2)c1` gave EP2 antag 3 and EP2 mod -42.
`CCOC(=O)c1c(C)[nH]c(C(=O)N/N=C/c2ccc(OC)c(OC)c2)c1C` gave PHOSPHO1 inh 75*, HKDC1 inh -6 and PfG6PD inh -6.
For COc1ccc(-n2cc(CN3CCCC3)c(-c3cccc(F)c3)n2)cc1 the results were EP2 antag 5, PHOSPHO1 inh 61*, HKDC1 inh -1, PfG6PD inh -6, EP2 mod -17 and TbHK1 inh 6.
`O=C(Cc1ccccc1Cl)N1CCn2c(CO)nnc2C1` gave EP2 mod -1.
`C=CCC1(CC=C)CCCN1C(=O)c1cc(COc2cccc(C(F)(F)F)c2)on1` gave PHOSPHO1 inh 61*, HKDC1 inh 10 and PfG6PD inh 15.
For O=C(O)c1ccc(Oc2ccccc2)o1 the results were EP2 antag 4, PHOSPHO1 inh 25, HKDC1 inh -4, PfG6PD inh 1, EP2 mod 70* and TbHK1 inh -4.
Screening O=c1c2c3n(c(=S)nc2[nH]n1-c1ccccc1)CCCCC3 returned EP2 antag 2, PHOSPHO1 inh 82*, HKDC1 inh -7, PfG6PD inh 18, EP2 mod 2 and TbHK1 inh -10.
`Cc1[nH]c2ccccc2c1CCNC(=O)C1CCN(c2nc3ccccc3n2C)CC1` gave EP2 mod -92.
For Cc1cccc2cc(C(c3nnnn3Cc3ccccc3)N3CCN(C)CC3)c(=O)[nH]c12 (stereo not drawn) the results were EP2 antag 1, PHOSPHO1 inh 2, HKDC1 inh 5, PfG6PD inh -4, EP2 mod -11 and TbHK1 inh -12.
Screening N#CC(C#N)=C1C=CC=CN1/C(=C\c1ccco1)C(=O)c1ccccc1 returned EP2 antag 16, PHOSPHO1 inh 0, HKDC1 inh 22, PfG6PD inh 33, EP2 mod -87 and TbHK1 inh -69.
Screening O=C(O)CC(c1ccccc1)n1cccc1 (stereo not drawn) returned PHOSPHO1 inh 87*, HKDC1 inh 2, PfG6PD inh 10, EP2 mod 26 and TbHK1 inh 1.
`COc1ccc(C)cc1NC(=O)CSc1nc2c(C)ccc(C)c2cc1C#N` gave EP2 antag 23 and EP2 mod 34.
Screening CCC(CN1CCCC1)NC(=O)Cc1sc(C)nc1-c1ccccc1 (stereo not drawn) returned EP2 antag 4 and EP2 mod -35.
`COc1ccccc1Nc1nc(-c2sc(NC(=O)CC(C)C)nc2C)cs1` gave EP2 antag 19, PHOSPHO1 inh 77*, HKDC1 inh -2, PfG6PD inh 18, EP2 mod -10 and TbHK1 inh -15.
Cc1sc2ncn3c(SCC(=O)Nc4ccccc4-c4ccccc4)nnc3c2c1C was read as EP2 antag 17 and EP2 mod 67*.
For COc1ccc(NC(=S)Nc2cnc3ccccc3c2)c(OC)c1 the results were EP2 antag 44*, PHOSPHO1 inh 34, HKDC1 inh -7, PfG6PD inh 3, EP2 mod -64 and TbHK1 inh 1.
Cc1ccc(C2C3=C(CC(C)(C)CC3=O)NC3=C2C(=O)c2ccccc23)cc1 (stereo not drawn) was read as EP2 antag 18, PHOSPHO1 inh -25, HKDC1 inh 16, PfG6PD inh 36, EP2 mod -30 and TbHK1 inh 13.
For Cc1ccc2cc(CN(Cc3cccnc3)Cc3nnnn3CC3CCCO3)c(=O)[nH]c2c1 (stereo not drawn) the results were EP2 antag 8 and EP2 mod -10.
For CCn1nc(NS(=O)(=O)c2ccc(NC(C)=O)cc2)c2cc3ccccc3nc21 the results were PHOSPHO1 inh 65*, HKDC1 inh 1 and PfG6PD inh -43.
O=C(O)c1cccc(S(=O)(=O)Nc2ccccn2)c1 was read as EP2 antag 63* and EP2 mod -36.
Screening Nc1ccccc1Nc1ccc([N+](=O)[O-])cc1[N+](=O)[O-] returned EP2 antag 13, PHOSPHO1 inh -3, HKDC1 inh 0, PfG6PD inh 17, EP2 mod -6 and TbHK1 inh -23.
C[N+](C)(C)CCC(=O)c1cccc2ccccc12 was read as EP2 antag 106* and EP2 mod -11.
For Cc1cc(=O)oc2cc(OC(=O)c3ccc(Br)cc3)ccc12 the results were EP2 antag 9 and EP2 mod -13.
CCC(C)(C)n1nnnc1C(C(C)C)N(Cc1ccccc1)Cc1cc2cc(C)ccc2[nH]c1=O (stereo not drawn) was read as EP2 antag 14 and EP2 mod 80*.
CCc1nnc(NC(=O)CSc2nnc(-c3ccccc3NC(=O)c3ccccc3)o2)s1 was read as EP2 antag 20, PHOSPHO1 inh 68*, HKDC1 inh -10, PfG6PD inh -16, EP2 mod 18 and TbHK1 inh -14.
C=CCN1CCN(C(c2ccc(OC)cc2OC)c2nnnn2Cc2ccccc2)CC1 (stereo not drawn) was read as EP2 antag 2 and EP2 mod -39.
For COc1ccc(C(C)=O)cc1CSc1nc2ccccc2c(=O)n1-c1ccccc1 the results were EP2 antag 7, PHOSPHO1 inh 8, HKDC1 inh -6, PfG6PD inh 14, EP2 mod 64* and TbHK1 inh -8.
`Cc1[nH]c(=S)c(C#N)c(C)c1Cc1ccccc1` gave EP2 antag 3, PHOSPHO1 inh -73, HKDC1 inh 5, PfG6PD inh 51, EP2 mod 17 and TbHK1 inh -13.
Cc1ccc2[nH]c(=O)c(CN(Cc3nnnn3C3CCCCC3)C3CCCCC3)cc2c1 was read as EP2 antag 5 and EP2 mod 69*.
`Fc1ccc(N=c2ssnc2Cl)c(F)c1` gave EP2 antag 5, PHOSPHO1 inh 37, HKDC1 inh -23, PfG6PD inh 87*, EP2 mod -97 and TbHK1 inh 20.
For CCn1c(=O)c(C(=O)NCCc2ccccc2)c(O)c2ccccc21 the results were EP2 antag 3, PHOSPHO1 inh 20, HKDC1 inh -6, PfG6PD inh -18, EP2 mod 61* and TbHK1 inh -1.
`Cc1cccc(-c2nnc3n2N=C(c2ccccc2)CS3)c1` gave EP2 antag 5, PHOSPHO1 inh 14, HKDC1 inh 3, PfG6PD inh 8, EP2 mod 63* and TbHK1 inh 4.
Cc1cccc(-c2nc(SCC(=O)Nc3cccc4ccccc34)n[nH]2)c1 was read as EP2 antag 20 and EP2 mod -70.
O=C(COc1ccc(Cl)cc1)NN=C1CCCCCCC1 was read as PHOSPHO1 inh 29, HKDC1 inh -2 and PfG6PD inh 3.
